HTRA1 inh: HTRA1 (human) protease inhibition. Q92743. recombinant HTRA1, FP-rhodamine activity-based probe, fluorescence polarization. inhibition, % at 5.96 µM. 340,000 compounds, 0.5% hits. AID 504803; in the data active = inhibition above about 36%
Target sequence (Q92743 whole entry, looked up): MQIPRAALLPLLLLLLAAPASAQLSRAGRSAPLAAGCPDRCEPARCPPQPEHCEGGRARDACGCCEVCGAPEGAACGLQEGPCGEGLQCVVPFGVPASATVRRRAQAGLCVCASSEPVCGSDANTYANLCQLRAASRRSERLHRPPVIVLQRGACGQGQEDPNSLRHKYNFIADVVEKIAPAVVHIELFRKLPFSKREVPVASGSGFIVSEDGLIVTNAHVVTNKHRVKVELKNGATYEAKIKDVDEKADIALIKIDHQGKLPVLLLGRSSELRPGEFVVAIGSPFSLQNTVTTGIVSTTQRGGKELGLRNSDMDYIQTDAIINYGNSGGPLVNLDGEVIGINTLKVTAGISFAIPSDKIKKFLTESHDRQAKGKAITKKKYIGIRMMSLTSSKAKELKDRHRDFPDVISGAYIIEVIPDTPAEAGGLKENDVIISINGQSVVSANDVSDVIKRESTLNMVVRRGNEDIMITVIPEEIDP
SIAE primary: human SIAE inhibition, primary screen; Q9HAT2; SIAE FP-Rh probe binding, fluorescence polarization; inhibition, % at 9.66 µM; 370,000 compounds, 0.69% hits;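 active = inhibition above a cutoff: mean of compounds within the control limits plus 3 SD of those, cut at about 17% in these data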
TCR CD3 inh: human TCR-CD3 binding inhibition | TAMRA-labeled TCR probe fluorescence, biochemical | inhibition, % at 9.4 µM | 360,000 compounds, 0.37% hits | AID 651800; in the data active = inhibition above about 19%;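 note: recombinant mutant TCR 2C K166C tagged with TAMRA read by polarization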
PRMT1 inh: inhibitors of human PRMT1 | inhibition, % at 2.79 µM | 370,000 compounds, 1.3% hits | Q99873 | recombinant PRMT1, activity-based probe fluorescence polarization;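 active = inhibition above about 21% made by adding two undisclosed values, limit read from the data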
mABHD4 FP: inhibitors of mouse ABHD4 | Q8VD66 | purified mABHD4, FP-Rh probe fluorescence polarization | inhibition, % at 8.92 µM | 370,000 compounds, 0.54% hits | AID 720543;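 active = inhibition exceeding the mean over every tested compound plus 3 SD, cut at about 30% in these data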
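Doses – 8.92 µM, single dose · Material – wild-type mouse ABHD4 protein · Replication – single well per compound (singlicate) · Measure – percent inhibition of probe binding, normalized to plate controls · Schedule – 45 min compound pre-incubation plus 60 min probe step, 25 °C · Detection – fluorescence polarization with parallel and perpendicular emission, 525/598 nm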
ATG4B inhibitor: ATG4B (human) cysteine protease inhibition | 340,000 compounds, 0.51% hits | inhibition, % at 8.33 µM | ATG4B cleavage of LC3-PLA2, NBD-HPC fluorescence, 1 h | Q9Y4P1 | AID 504462; in the data active = inhibition above about 40%
HTRA1 inh conf: HTRA1 (human) inhibition, confirmation; shares compounds with HTRA1 inh; recombinant HTRA1, FP-rhodamine activity-based probe, fluorescence polarization; inhibition, % at 5.96 µM; 1,600 compounds, 66% hits; AID 540248;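 active = mean inhibition over three repeats above a set limit taken from the earlier primary screen, cut at about 37% in these data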;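 note: inhibitors block probe binding so polarization drops and inhibition rises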
Numbers stand for hits; . = inactive; / = no result given. A selection: hits, their analogues and other compounds. The true share with any hit is near 2.9%.

SMILES	HTRA1 inh	SIAE primary	TCR CD3 inh	PRMT1 inh	mABHD4 FP	ATG4B inhibitor	HTRA1 inh conf
Cc1c(NS(=O)(=O)c2cc3c(cc2Br)CCN3C(=O)C2CC2)c(=O)n(-c2ccccc2)n1C	/	.	/	.	.	/	/
CCn1c(C(=O)NCCCN2CCc3ccccc3C2)cc2sccc21	.	.	.	.	.	.	/
CCCCC(=O)Nc1ccc(N2CCN(C(=O)CC)CC2)cc1	.	.	.	.	.	.	/
O=C(CN1CCN(S(=O)(=O)c2ccc(Cl)cc2)CC1)c1ccc(O)c(O)c1	43	/	/	/	/	.	44
COC(=O)[C@@H](CC(C)C)CP(=O)(OC)[C@@H](C)NC(=O)OCc1ccccc1 (some centres undefined)	/	.	/	.	.	/	/
Cc1ccc2cc(C3C(C#N)=C(N)Oc4c3ccc3cccnc43)c(=O)[nH]c2c1 (centres undefined)	79	/	/	/	/	.	58
C/C(=N\NC(=O)c1cc2ccccc2cc1O)c1ccccn1	51.7	.	.	.	.	.	.
COc1ccccc1NS(=O)(=O)c1cc(NC(=O)c2sccc2C)ccc1N1CCOCC1	.	.	.	.	.	.	/
Nn1cnnc1N/N=C/c1cc(Br)cc(Br)c1O	53	.	.	.	.	.	51
CC(=O)Nc1ccc(NC(=S)Nc2ccccc2)cc1	.	.	.	.	.	.	/
CC(=O)Nc1ccc(S(=O)(=O)Nc2nccs2)cc1	.	.	.	.	.	.	/
O=C(O)C1OC(Oc2cc3oc(-c4ccccc4)cc(=O)c3c(O)c2O)C(O)C(O)C1O (centres undefined)	45	.	.	28	.	.	43
O=C(CSc1ccccc1)N1CCC(Oc2cccnc2)CC1	/	.	/	.	.	/	/
O=C(O)c1cccc(Cn2c(Cl)c(/C=N/NC(=O)c3cc4ccccc4cc3O)sc2=O)c1	50	.	.	.	.	.	55
CC(=O)c1c(C(C)=O)c(C)n(-c2cccc([N+](=O)[O-])c2)c1C	.	.	.	.	.	.	/
Cc1cc(C)cc(C(=O)Nc2ccc(N3CCCC3)cc2)c1	39	.	.	.	.	.	.
CCCCC(=O)Nc1ccc(N2CCCC2)cc1	44	.	.	.	.	.	38
Cc1cc(C)c(O)c(CN(C)Cc2cc(Cl)cc(Cl)c2O)c1	62	.	.	.	.	.	55
CN1C(=O)CC(Nc2cccc3cccc(N)c23)C1=O (centres undefined)	38.6	/	/	/	/	.	.
COc1cccc(/C=N/NC(=S)Nc2cccc(S(=O)(=O)N(C)C)c2)c1	.	.	.	.	.	.	/
CC(C)CC(=O)N1CCC(C(=O)NCC2COc3ccccc3O2)CC1 (centres undefined)	/	.	/	.	.	/	/
O=C1CC(/C=C/c2ccco2)=Nc2ccccc2N1	43	/	/	/	/	.	.
CCOC(=O)C1=C(CS(=O)(=O)c2ccc(F)cc2)NC(=O)NC1c1ccc(O)c(O)c1 (centres undefined)	47.8	.	.	.	.	.	51.6
O=C(/C=C/NNC(=O)c1ccccc1)c1ccc(Br)cc1	.	.	.	.	.	.	/
CC(=O)Nc1ccc(NC(=O)CSc2nc3nc(-c4cccs4)cc(C(F)(F)F)c3c(=O)[nH]2)cc1	.	.	.	.	.	.	/
CCN(C(=O)c1c([N+](=O)[O-])cnn1C)c1ccccc1	36.6	.	.	.	.	/	.
COc1c(Br)cc(/C=N/n2c(-c3ccccc3)n[nH]c2=S)c(O)c1Br	74.5	.	.	.	.	.	.
Cc1ccccc1-c1ccc(Nc2ccc(N3CCOCC3)cc2)nn1	45.4	/	/	/	/	.	53.6
C=CCN(C(=O)[C@@H](CCCC)[C@@H](O)c1ccc(C(C)=O)cc1)c1ccccc1	/	.	/	.	.	/	/
CC(=O)Nc1nc2ncccn2c1-c1ccc(F)c(F)c1	/	.	/	.	.	/	/
